Experimental data from ChEMBL document CHEMBL4261495, “Antitrypanosomal and antileishmanial activity of prenyl-1,2,3-triazoles” (Medchemcomm, 2017).

Legend:
Trypanosoma cruzi = experiment: Antitrypanosomal activity against Trypanosoma cruzi strain CL Brener epimastigotes measured after 72 hrs by Neubauer chamber based cell counting method; assay type: functional, organism-based
Procedure, shortened: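 CL-Brener epimastigotes were grown in BHT medium at 28 °C and seeded at 3-4 × 10^6 parasites/mL. Compound was added in DMSO (1% final) at 5-100 µg/mL, with benznidazole as positive control. After 72 h, parasites were counted in a Neubauer chamber and inhibition was taken relative to untreated growth. IC50 came from the inhibition-concentration plot. Triplicates were run; values average three independent experiments.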

Leishmania donovani = experiment: Antileishmanial activity against Leishmania donovani S1 promastigotes after 72 hrs by alamar blue assay; assay type: functional, organism-based; conditions: S1, 72 h
Procedure, shortened: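 Leishmania donovani strain S1 promastigotes at 2×10^6 cells/mL were exposed to final concentrations of 40, 8 and 1.6 µg/mL. Plates were incubated 72 h at 26 °C, and growth was read by Alamar blue. Pentamidine and amphotericin B served as standards.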

Vero = experiment: Cytotoxicity against African green monkey Vero cells at 20 uM after 2 days by neutral red uptake assay; assay type: cell-based; conditions: chlorocebus sabaeus, 48 h
[1] = Octanol/water partition coefficient, log P of the compound; assay type: physicochemical
[2] = biological target: Sterol 14-alpha demethylase (Trypanosoma cruzi (strain CL Brener)) (UniProt Q7Z1V1); experiment: Inhibition of Trypanosoma cruzi CYP51 assessed as residual enzyme activity at 100 uM using [3H]-MDL as substrate pretreated for 5 mins followed by NADPH addition by RP-HPLC analysis relative to control
Procedure, shortened: (§1)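 TcCYP51 was reconstituted with T. brucei CPR and DLPC (1:2:50 molar), preincubated 10 min at room temperature. The reaction held 1 µM enzyme and 50 µM [3H]-labelled/unlabelled 24-methylenedihydrolanosterol in 20 mM MOPS pH 7.4, 50 mM KCl, 5 mM MgCl2, 10% glycerol, isocitrate dehydrogenase and 25 mM isocitrate. Inhibitor (1-100 µM) was preincubated 5 min at 37 °C, then 5 µM NADPH started the reaction. Products were detected by radioactivity.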

[3] = biological target: Sterol 14-alpha demethylase (Trypanosoma cruzi (strain CL Brener)) (UniProt Q7Z1V1); experiment: Inhibition of Trypanosoma cruzi CYP51 assessed as residual enzyme activity at 100 uM using [3H]-MDL as substrate pretreated for 10 mins followed by NADPH addition by RP-HPLC analysis relative to control; procedure, shortened: as §1
[4] = biological target: Sterol 14-alpha demethylase (Trypanosoma cruzi (strain CL Brener), UniProt Q7Z1V1); experiment: Binding affinity to Trypanosoma cruzi CYP51 by spectrophotometric method
Procedure, shortened: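 Spectral titration used 2 µM TcCYP51 in buffer A at 24 °C, scanned over 350-500 nm in tandem cuvettes. Ligand was added stepwise from 1 or 10 mM DMSO stocks until the spectral response peaked, with DMSO added to the reference cuvette. Apparent Kd came from fitting absorbance change against free ligand concentration to a rectangular hyperbola.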

Sterol 14-alpha demethylase (Trypanosoma cruzi (strain CL Brener)), sequence (Q7Z1V1 whole entry, looked up): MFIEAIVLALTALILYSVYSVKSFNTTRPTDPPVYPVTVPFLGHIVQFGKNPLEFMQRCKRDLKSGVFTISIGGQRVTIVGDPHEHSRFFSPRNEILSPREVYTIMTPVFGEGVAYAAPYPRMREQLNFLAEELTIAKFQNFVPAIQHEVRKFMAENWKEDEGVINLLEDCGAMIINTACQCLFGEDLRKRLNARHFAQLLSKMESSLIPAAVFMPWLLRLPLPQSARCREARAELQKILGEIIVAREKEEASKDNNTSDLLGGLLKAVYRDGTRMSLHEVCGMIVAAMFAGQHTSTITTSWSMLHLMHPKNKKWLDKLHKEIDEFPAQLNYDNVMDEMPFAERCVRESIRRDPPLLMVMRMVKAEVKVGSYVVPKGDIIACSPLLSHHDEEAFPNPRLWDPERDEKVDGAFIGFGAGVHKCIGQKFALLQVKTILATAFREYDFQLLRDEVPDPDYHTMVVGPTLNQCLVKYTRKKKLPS
Sterol 14-alpha demethylase, sequence (Q7Z1V1 whole entry): as the sequence (Q7Z1V1 whole entry, looked up) above

Row | Compound | IC50 (Trypanosoma cruzi) | logP [1] | Activity [2] | Activity [3] | Kd [4] | IC50 (Leishmania donovani) | Activity (Vero)
1 | CCCCCc1cn(C/C=C(\C)CCC=C(C)C)nn1 | 51 µM | 5.45 | – | – | – | 94 µM | Non-Toxic
2 | CC(C)=CCC/C(C)=C/Cn1cc(-c2ccccc2)nn1 | 39 µM | 4.91 | – | – | – | 49 µM | Non-Toxic
3 | CCCc1cn(C/C=C(/C)CCC=C(C)C)nn1 | 44 µM | 4.05 | – | – | – | 44 µM | Non-Toxic
4 | COC(=O)c1cn(CC=C(C)C)nn1 | > 100 µM | 1.3 | – | – | – | > 100 µM | Non-Toxic
5 | COC(=O)c1cn(C/C=C(/C)CCC=C(C)C)nn1 | 87 µM | 3.2 | – | – | – | > 100 µM | Non-Toxic
6 | CC(C)=CCC/C(C)=C/CC/C(C)=C/Cn1cc(-c2ccccc2)nn1 | 34 µM | 6.95 | – | – | – | 48 µM | Non-Toxic
7 | CCCc1cn(CC=C(C)C)nn1 | > 100 µM | 2.47 | – | – | – | > 100 µM | Non-Toxic
8 | O=C(Cn1ccnc1[N+](=O)[O-])NCc1ccccc1 [BENZNIDAZOLE] | – | 0.78 | – | – | – | – | –
9 | CCCc1cn(C/C=C(/C)CC/C=C(\C)CCC=C(C)C)nn1 | 17 µM | 6.5 | 14% | 49% | – | 33 µM | Non-Toxic
10 | COC(=O)c1cn(C/C=C(\C)CC/C=C(\C)CCC=C(C)C)nn1 | 9 µM | 5.25 | 35% | 63% | – | 31 µM | Non-Toxic
11 | N=C(N)c1ccc(OCCCCCOc2ccc(C(=N)N)cc2)cc1 [PENTAMIDINE] | – | 1.49 | – | – | – | – | –
12 | CCCCCCCCc1cn(C/C=C(/C)CC/C=C(\C)CCC=C(C)C)nn1 | > 100 µM | 8.76 | – | – | – | 52 µM | Non-Toxic

More lines, main results first:

Row | IC50 (Trypanosoma cruzi) | logP [1] | Activity [2] | Activity [3] | Kd [4] | Compound | IC50 (Leishmania donovani) | Activity (Vero)
13 | 36 µM | 5.45 | – | – | – | CCCCCc1cn(C/C=C(/C)CCC=C(C)C)nn1 | 40 µM | Non-Toxic
14 | > 100 µM | 8.76 | – | – | – | CCCCCCCCc1cn(C/C=C(\C)CC/C=C(\C)CCC=C(C)C)nn1 | 36 µM | Non-Toxic
15 | 18 µM | 7.5 | 7% | 39% | 7.6 µM | CCCCCc1cn(C/C=C(/C)CC/C=C(\C)CCC=C(C)C)nn1 | 11 µM | Non-Toxic
16 | 29 µM | 7.5 | 9% | 33% | – | CCCCCc1cn(C/C=C(\C)CC/C=C(\C)CCC=C(C)C)nn1 | 44 µM | Non-Toxic
17 | 31 µM | 4.5 | – | – | – | CCCc1cn(C/C=C(\C)CCC=C(C)C)nn1 | 72 µM | Non-Toxic
18 | > 100 µM | 2.82 | – | – | – | CC(C)=CCn1cc(-c2ccccc2)nn1 | > 100 µM | Non-Toxic
19 | 32 µM | 6.95 | – | – | – | CC(C)=CCC/C(C)=C/CC/C(C)=C\Cn1cc(-c2ccccc2)nn1 | 49 µM | Non-Toxic
20 | 87 µM | 3.2 | – | – | – | COC(=O)c1cn(C/C=C(\C)CCC=C(C)C)nn1 | > 100 µM | Non-Toxic
21 | 39 µM | 4.91 | – | – | – | CC(C)=CCC/C(C)=C\Cn1cc(-c2ccccc2)nn1 | 49 µM | Non-Toxic
22 | > 100 µM | 3.46 | – | – | – | CCCCCc1cn(CC=C(C)C)nn1 | > 100 µM | Non-Toxic
23 | 18 µM | 6.5 | 27% | 56% | – | CCCc1cn(C/C=C(\C)CC/C=C(\C)CCC=C(C)C)nn1 | 51 µM | Non-Toxic
24 | 15 µM | 5.25 | 26% | 59% | – | COC(=O)c1cn(C/C=C(/C)CC/C=C(\C)CCC=C(C)C)nn1 | 11 µM | Non-Toxic
25 | 27 µM | 6.92 | – | – | – | CCCCCCCCc1cn(C/C=C(\C)CCC=C(C)C)nn1 | 57 µM | Non-Toxic
26 | 27 µM | 4.92 | – | – | – | CCCCCCCCc1cn(CC=C(C)C)nn1 | > 100 µM | Non-Toxic
27 | 34 µM | 6.92 | – | – | – | CCCCCCCCc1cn(C/C=C(/C)CCC=C(C)C)nn1 | 16 µM | Non-Toxic
